Only some compounds are listed: those with a hit (about 3.5% of all), similar ones and a draw of the others.
RGS4 act: RGS4 potentiation or activation | HEK293 M3R/inducible RGS4, carbachol calcium flux Fluo4; active compounds read low | B-score at 10 µM | hit rate 0.92% among 310,000 | AID 463111;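 active = B-score of the integrated calcium signal more than 4 SD below the library mean, with starting fluorescence not abnormally high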;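 note: negative B-score means reduced calcium response which marks RGS4 activation or potentiation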
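Material: Inducible-RGS4 HEK293 cells carrying M3 receptor; also added: carbachol at ECmax as muscarinic agonist stimulus; incubation: compound preincubation 20 min at room temperature before agonist; signal: Fluo4-AM (2 µM) calcium-flux fluorescence, kinetic read; measure: integrated calcium ratio converted to B score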
MrgX1 antag: blocks BAM8-22 activation of human MrgX1 receptor; Q96LB2; MRGX1-HEK293 calcium flux, Fluo-4, BAM8-22 antagonism; active compounds read low; B-score at 10 µM; hit rate 1.3% among 310,000;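 active = calcium-response B-score plate-corrected more than 3 library SD below zero, starting fluorescence within 5 deviations, no agonist response on first addition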;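 note: peak minus trough fluorescence over baseline after final BAM8-22 challenge near maximal dose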
Target sequence (Q96LB2 whole entry, looked up): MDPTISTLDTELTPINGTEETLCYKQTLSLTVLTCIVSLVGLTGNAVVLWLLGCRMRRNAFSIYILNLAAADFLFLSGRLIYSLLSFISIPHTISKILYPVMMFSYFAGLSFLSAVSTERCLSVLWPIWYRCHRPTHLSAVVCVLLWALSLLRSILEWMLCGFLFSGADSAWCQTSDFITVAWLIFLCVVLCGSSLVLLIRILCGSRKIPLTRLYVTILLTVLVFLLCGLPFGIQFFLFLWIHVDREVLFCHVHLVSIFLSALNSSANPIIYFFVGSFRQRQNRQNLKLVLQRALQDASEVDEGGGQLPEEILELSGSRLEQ
MrgX1 allo act: allosterically activates human MrgX1 receptor signaling; Q96LB2; MrgX1-HEK293, Fluo-4 calcium flux, FDSS; active compounds read high; B-score at 10 µM; hit rate 0.63% among 310,000;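 active = plate-corrected calcium response at least 3 library SD above typical, normal starting fluorescence, not activating the receptor alone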;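 note: compound read alongside a low EC10 to EC30 dose of BAM8-22 agonist; peak minus trough fluorescence over baseline measured at the second addition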
RGS4 block: human RGS4 inhibition. P49798. HEK293 M3R/RGS4 inducible, Fluo-4 calcium flux; active compounds read high; triggered by carbachol at its EC20. B-score at 10 µM. hit rate 0.45% among 310,000. AID 463165;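 active = B-score, a plate-corrected calcium signal, over three deviations above library mean, with baseline fluorescence within five deviations of library mean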;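 note: RGS4 expression induced by doxycycline in cells with stable M3 receptor; B-score is computed from the integrated fluorescence ratio over baseline after carbachol; higher B-score means a larger calcium signal and so more RGS4 inhibition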
Target sequence (P49798 whole entry, looked up): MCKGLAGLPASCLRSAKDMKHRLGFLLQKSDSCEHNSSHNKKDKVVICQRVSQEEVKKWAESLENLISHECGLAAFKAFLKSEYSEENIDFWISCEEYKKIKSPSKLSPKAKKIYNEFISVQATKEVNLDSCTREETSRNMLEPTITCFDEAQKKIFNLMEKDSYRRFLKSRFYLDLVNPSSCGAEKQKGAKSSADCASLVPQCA
MrgX1 agonist: agonists of human MrgX1 receptor. Q96LB2. MrgX1-HEK293 cells, Fluo-4 calcium fluorescence, agonist mode; active compounds read high. B-score at 10 µM. hit rate 0.44% among 310,000. AID 588627;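 active = calcium response B-score plate-corrected fluorescence ratio at least 3 library SD, with starting fluorescence B-score inside 5 SD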
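Test system: HEK293 cells stably expressing human MrgX1 receptor; Input: fifteen thousand cells per well; Dosing: compound delivered in addition one of three; Schedule: overnight seeding, then 1 h dark dye loading; Technique: Fluo-4 NW calcium fluorescence; Measure: B-scored fluorescence response ratio; Controls: positive and negative controls per plate.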
RGS4 act valid: confirmation of RGS4 activators; shares compounds with RGS4 act; HEK293 M3R/RGS4 inducible, carbachol calcium flux Fluo4; inhibition, % at 10 µM; hit rate 89% among 1,100; AID 602282;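 active = inhibition above 3 SD of the buffer control wells, cut at about 41% in these data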;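 note: signal is the integrated peak-minus-minimum Fluo4 fluorescence over baseline ratio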
M3R Ca counter: activity in cells without induced RGS4 expression | shares compounds with RGS4 act | HEK293 M3R non-induced RGS4, Fluo4 calcium flux; after carbachol challenge at its EC90 | inhibition, % at 10 µM | hit rate 82% among 1,100;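 active = inhibition exceeding 3 SD of buffer-only control wells, cut at about 26% in these data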;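 note: percent drop in integrated peak-minus-baseline over baseline Fluo4 ratio after carbachol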
* hit, by the source's call.

How did CN(C)CC[C@@H](c1ccc(Cl)cc1)c1ccccn1 do in these assays?
RGS4 act: -13*; MrgX1 antag: inactive; MrgX1 allo act: inactive; RGS4 block: inactive; MrgX1 agonist: inactive; RGS4 act valid: 57*; M3R Ca counter: 0

Results for CC(C)(C)N(Cc1ccccc1)C(=O)c1cc2ccccc2o1 ?
RGS4 act: -7.6*; MrgX1 antag: inactive; MrgX1 allo act: inactive; RGS4 block: inactive; MrgX1 agonist: inactive; RGS4 act valid: 91*; M3R Ca counter: 93*

What do the screens show for `CC(Oc1ccccc1)C(=O)NC1CCN(Cc2ccccc2)CC1` (configuration not stated)?
RGS4 act: -8.3*; MrgX1 antag: inactive; MrgX1 allo act: inactive; RGS4 block: inactive; MrgX1 agonist: inactive; RGS4 act valid: 80*; M3R Ca counter: 53*

How did CCOC(=O)c1c(NC(=O)/C=C/C(=O)O)sc(C)c1-c1ccc(C(C)(C)C)cc1 do in these assays?
RGS4 act: -12*; MrgX1 antag: -5.2*; MrgX1 allo act: inactive; RGS4 block: inactive; MrgX1 agonist: inactive; RGS4 act valid: 92*; M3R Ca counter: 90*

What do the screens show for `C/C(=N\NC(=O)c1cccc(S(=O)(=O)Nc2ccccc2Cl)c1)c1ccco1`?
RGS4 act: inactive; MrgX1 antag: inactive; MrgX1 allo act: inactive; RGS4 block: inactive; MrgX1 agonist: inactive

How did CC(=O)Nc1cccc(C(=O)NC2CCCc3c2cnn3-c2ccccc2F)c1 (configuration not stated) do in these assays?
RGS4 act: inactive; MrgX1 antag: inactive; MrgX1 allo act: inactive; RGS4 block: inactive; MrgX1 agonist: inactive

What do the screens show for `CC(C)CC(=O)Nc1nc2ccc(S(=O)(=O)N3CCOCC3)cc2s1`?
RGS4 act: inactive; MrgX1 antag: inactive; MrgX1 allo act: inactive; RGS4 block: inactive; MrgX1 agonist: inactive

What do the screens show for `CC1(C)CC(=O)C(N=Nc2cccc([N+](=O)[O-])c2)=C(O)C1`?
RGS4 act: inactive; MrgX1 antag: inactive; MrgX1 allo act: inactive; RGS4 block: inactive; MrgX1 agonist: inactive

How did Cc1cc(OCCCCCN2CCCC2)ccc1Cl do in these assays?
RGS4 act: -9.5*; MrgX1 antag: inactive; MrgX1 allo act: inactive; RGS4 block: inactive; MrgX1 agonist: inactive; RGS4 act valid: 80*; M3R Ca counter: 27*

How did Cc1ncc(CO)c2c1Oc1nc(-c3ccccc3)nc(SCC(=O)N3CCCCC3)c1C2 do in these assays?
RGS4 act: -7.8*; MrgX1 antag: inactive; MrgX1 allo act: inactive; RGS4 block: inactive; MrgX1 agonist: inactive; RGS4 act valid: 76*; M3R Ca counter: 40*

Results for CCCCn1c(-c2csc(CC)c2)n[nH]c1=S ?
RGS4 act: -8*; MrgX1 antag: inactive; MrgX1 allo act: inactive; RGS4 block: inactive; MrgX1 agonist: inactive; RGS4 act valid: 88*; M3R Ca counter: 55*

What do the screens show for `O=C1N/C(=N/O)S/C1=C/c1cccnc1`?
RGS4 act: inactive; MrgX1 antag: inactive; MrgX1 allo act: inactive; RGS4 block: inactive; MrgX1 agonist: inactive

Results for CCN(CC)c1ccc(/C=N/NC(=O)c2cc(C)nc3ccccc23)cc1 ?
RGS4 act: inactive; MrgX1 antag: inactive; MrgX1 allo act: inactive; RGS4 block: inactive; MrgX1 agonist: inactive

What do the screens show for `CCOC(=O)N1CCC(N2CCN(C3CCCC3)C(CCO)C2)CC1` (configuration not stated)?
RGS4 act: -10*; MrgX1 antag: inactive; MrgX1 allo act: inactive; RGS4 block: inactive; MrgX1 agonist: inactive; RGS4 act valid: 89*; M3R Ca counter: 59*

Results for CC(C)c1ccc(OCc2ccc(C(=O)N3CCCC3)o2)cc1 ?
RGS4 act: -12*; MrgX1 antag: inactive; MrgX1 allo act: inactive; RGS4 block: inactive; MrgX1 agonist: inactive; RGS4 act valid: 83*; M3R Ca counter: 84*

How did CCOC(=O)N1CCN(C(=O)CCCn2c(=S)[nH]c3ccccc3c2=O)CC1 do in these assays?
RGS4 act: inactive; MrgX1 antag: inactive; MrgX1 allo act: inactive; RGS4 block: inactive; MrgX1 agonist: inactive

What do the screens show for `C=C(C)COc1ccc(-c2[nH]ncc2Oc2ccccc2OCC)c(O)c1`?
RGS4 act: -7.7*; MrgX1 antag: inactive; MrgX1 allo act: inactive; RGS4 block: inactive; MrgX1 agonist: inactive; RGS4 act valid: 91*; M3R Ca counter: 92*

What do the screens show for `COC(=O)c1ccc(CSc2nc3c(c(=O)n2-c2ccc(F)cc2)SCC3)o1`?
RGS4 act: inactive; MrgX1 antag: inactive; MrgX1 allo act: inactive; RGS4 block: inactive; MrgX1 agonist: inactive

What do the screens show for `FC(F)(F)c1nc(-c2cccs2)ncc1-c1nnnn1-c1ccc(Cl)cc1`?
RGS4 act: -8.9*; MrgX1 antag: inactive; MrgX1 allo act: inactive; RGS4 block: inactive; MrgX1 agonist: inactive; RGS4 act valid: 92*; M3R Ca counter: 58*

Results for N#Cc1c(N2CCN(C(=O)c3ccco3)CC2)nc(-c2ccccc2)c2c1CCCC2 ?
RGS4 act: -8.2*; MrgX1 antag: inactive; MrgX1 allo act: inactive; RGS4 block: inactive; MrgX1 agonist: inactive; RGS4 act valid: 91*; M3R Ca counter: 48*

How did NCCCC(=O)N1c2ccccc2Sc2ccc(Cl)cc21 do in these assays?
RGS4 act: -7.9*; MrgX1 antag: inactive; MrgX1 allo act: inactive; RGS4 block: inactive; MrgX1 agonist: inactive; RGS4 act valid: 91*; M3R Ca counter: 85*

How did CCCCC(=O)Nc1ccc(C(=O)NNC(=S)NC(=O)c2ccccc2[N+](=O)[O-])cc1 do in these assays?
RGS4 act: inactive; MrgX1 antag: inactive; MrgX1 allo act: inactive; RGS4 block: inactive; MrgX1 agonist: inactive

How did CCCNc1nc(N2CCCC2)nc(N2CCCC2)n1 do in these assays?
RGS4 act: inactive; MrgX1 antag: inactive; MrgX1 allo act: inactive; RGS4 block: inactive; MrgX1 agonist: inactive

What do the screens show for `Cc1noc(C)c1CSc1nnc(-c2c[nH]c3ccccc23)n1-c1ccc(Cl)cc1`?
RGS4 act: inactive; MrgX1 antag: inactive; MrgX1 allo act: inactive; RGS4 block: inactive; MrgX1 agonist: inactive
